The list is not random: actives were taken first. Their share in the collection is about 4.2%.
OX1R antag-1: human HCRTR1 antagonism; 330,000 compounds, 0.43% hits; O43613; CHO/OX1R cells, Fluo-8 calcium fluorescence, orexin A; inhibition, % at 5 µM;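 active = inhibition above its plate's threshold, mean inhibition of all tested compounds on the plate plus 3 SD, cut at about 37% in these data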;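 also: 0% = orexin A challenge wells and 100% = SB-334867-A antagonist wells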
CHO parental Ca: counter-screen: ATP calcium response change in parental CHO cells; parental CHO-K1, ATP-induced calcium, Fluo-8 fluorescence; inhibition, % at 5.6 µM; 330,000 compounds, 0.63% hits; AID 463079;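 active = inhibition above that plate's mean sample inhibition plus 3 SD, cut at about 26% in these data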;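 also: 0% = ATP-challenged DMSO wells and 100% = DMSO wells without ATP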
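Test system: parental CHO cells; detection: calcium-sensitive Fluo-8 fluorescence; evaluation: percent inhibition of calcium signal; also added: ATP as calcium-mobilizing challenge; repeats: one well per compound; control set: ATP-challenged DMSO wells low, unchallenged DMSO wells high; compound: single nominal dose of 5.6 µM per compound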
OX1R antag-2: blocks the human orexin 1 receptor; OX1R-expressing cells, FRET antagonist read-out; inhibition, % at 6.6 µM; 330,000 compounds, 1.8% hits; AID 485270; in the data active = inhibition mostly above about 38%, no sharp cut-off; inactive = mostly below about 40%;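 also: 0% = agonist challenge alone and 100% = reference antagonist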
TAAR1 ag: agonists of human TAAR1; Q96RJ0; CHO RD-HGA16 TAAR1, Fluo-8 calcium fluorescence; vehicle wells 0%, saturating PEA agonist 100%; activation, % at 3 µM; 360,000 compounds, 0.99% hits; AID 624467;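 active = activation above the mean activation of all test compounds in the run plus 3 SD, cut at about 38% in these data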
Target sequence (Q96RJ0 whole entry, looked up): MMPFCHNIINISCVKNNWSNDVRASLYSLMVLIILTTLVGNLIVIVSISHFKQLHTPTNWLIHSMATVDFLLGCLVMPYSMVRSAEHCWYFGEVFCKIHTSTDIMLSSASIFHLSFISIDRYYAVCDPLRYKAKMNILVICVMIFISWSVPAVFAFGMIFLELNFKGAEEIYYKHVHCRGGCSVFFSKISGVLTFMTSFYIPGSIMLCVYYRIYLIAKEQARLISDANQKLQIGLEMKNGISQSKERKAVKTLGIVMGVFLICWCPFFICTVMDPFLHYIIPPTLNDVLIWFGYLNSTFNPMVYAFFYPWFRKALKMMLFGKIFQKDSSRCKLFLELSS
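Test system: RD-HGA16 (CHO) cells co-expressing Gα16 and hTAAR1 / Benchmarks: DMSO vehicle as 0%, PEA at EC100 as 100% / Repeats: no replicates (n 1) / Measure: % activation from peak over basal fluorescence ratio, DMSO-to-PEA scaled / Timing: 17-24 h plating, Fluo-8 75 min 37 °C, 30 min RT / Technique: kinetic Fluo-8 calcium fluorescence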
GalR3 antag: blocks the human galanin receptor 3. O60755. HEK293 GalR3-CNG cAMP membrane potential fluorescence; galR3 body fused to GalR1 C-terminus. inhibition, % at 3 µM. 360,000 compounds, 0.44% hits. AID 651719;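 active = inhibition above the screen-wide average plus 3 SD, cut at about 13% in these data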;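 also: forskolin and galanin both at EC90 stimulate the cells; cAMP rise reported by CNG channel membrane potential dye signal; 0% = forskolin plus galanin with DMSO and 100% = forskolin alone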
TAAR1 antag: antagonists of human TAAR1. inhibition, % at 3 µM. Q96RJ0. 360,000 compounds, 1.5% hits. CHO RD-HGA16 TAAR1, Fluo-8 calcium fluorescence, antagonist;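 active = inhibition above a per-plate cutoff, the mean inhibition of test compounds on that plate plus 3 SD, cut at about 49% in these data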;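 also: 0% = DMSO plus EC80 beta-PEA response and 100% = DMSO alone without agonist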
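Test system: hTAAR1-expressing CHO RD-HGA16 cells, Gα16-coupled; Probe or stimulus: EC80 β-phenethylamine stimulus; Compound dosing: single nominal final test compound concentration of 3 µM; Timing: 140 s kinetic read after compound, 140 s after agonist; Signal: Fluo-8 calcium-sensitive fluorescence; Measure: % inhibition of agonist calcium response; Controls: DMSO and EC80 PEA controls.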
nonsel antag count: nonselective antagonism, TAAR1 counter-screen | shares compounds with TAAR1 antag | counterscreen cell line, calcium fluorescence, antagonist mode | inhibition, % at 3 µM | 2,400 compounds, 77% hits | AID 651780; in the data active = inhibition above about 22%;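 also: CHO-Ga16 host cells stimulated with ATP at an EC80 level; 0% = agonist EC80 plus vehicle and 100% = vehicle without agonist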
TAAR1 antag conf: confirmation of human TAAR1 antagonists. shares compounds with TAAR1 antag. inhibition, % at 3 µM. TAAR1-expressing cells, fluorescence antagonist read-out. 2,400 compounds, 40% hits; in the data active = inhibition above about 49%;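 also: CHO-Ga16 host cells challenged with agonist PEA near its EC80; 0% = agonist at EC80 plus vehicle and 100% = vehicle with no agonist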
Ga16 nonsel ag: counter-screen for TAAR1 antagonists: nonselective Ga16 agonists | 2,400 compounds, 18% hits | shares compounds with TAAR1 antag | AID 651953 | Ga16-expressing cells, calcium fluorescence, agonist counterscreen | activation, % at 3 µM; in the data active = activation above about 12%;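 also: 0% = vehicle wells and 100% = saturating stimulus response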
TAAR1 ag counter: activates human TAAR1 in antagonist counter-screen. shares compounds with TAAR1 antag. hTAAR1 cell line, fluorescence activation, agonist mode. activation, % at 3 µM. 2,400 compounds, 2% hits; in the data active = activation above about 37%;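 also: CHO cells stably expressing TAAR1 with calcium dye readout; 0% = DMSO vehicle and 100% = full agonist response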
* hit, by the source's call; . = no result shown.

SMILES | OX1R antag-1 | CHO parental Ca | OX1R antag-2 | TAAR1 ag | GalR3 antag | TAAR1 antag | nonsel antag count | TAAR1 antag conf | Ga16 nonsel ag | TAAR1 ag counter
O=C(c1cc(-c2ccncc2)nc2ccccc12)N1CCN(c2ccccc2O)CC1 | -24 | -18 | 1 | 16 | 1 | 60* | 29* | 46 | 8 | 10
COc1ccccc1CN(C)C(=O)c1cc(-c2cc(OC)c(OC)c(OC)c2)nc2ccccc12 | -15 | -15 | 11 | 8 | 6 | 61* | 35* | 54* | 5 | 4
O=C(c1ccc(N2CN(C(=O)c3ccco3)c3nc4ccccc4nc32)cc1)N1CCOCC1 | 6 | -19 | 17 | 26 | 0 | 53* | 21 | 43 | 10 | 9
CC(C)(C)c1ccc(C(=O)N2CCN(C(=O)C3CCCCC3)CC2)cc1 | -14 | -15 | -3 | -1 | -2 | -11 | . | . | . | .
CCN(C(=O)CSc1nnc(-c2ccccc2C)n1C)c1c(N)n(Cc2ccccc2)c(=O)[nH]c1=O | . | . | . | 1 | -3 | -4 | . | . | . | .
NC(=O)c1cccc(-c2coc3c(C(=O)NCCc4ccccc4)cccc23)c1 | . | . | . | 6 | 1 | 64* | 36* | 45 | 6 | 6
O=C(Oc1ccccc1)c1ccc2nsnc2c1 | 11 | -14 | 11 | -1 | -1 | -19 | . | . | . | .
Cc1c(O)nc(SC2CC(=O)N(c3ccccc3)C2=O)[nH]c1=O (stereo not drawn) | -12 | -7 | 15 | 7 | -1 | 0 | . | . | . | .
CS(=O)(=O)c1ccc(-c2nnc(NC(=O)c3ccc(S(=O)(=O)N4CCCC4)cc3)o2)cc1 | -7 | 1 | -8 | 1 | -1 | 12 | . | . | . | .
CCOC(=O)c1nn(-c2ccccc2F)c(-c2ccccc2)c1C(=O)c1ccccc1 | -9 | -10 | 4 | 5 | -2 | 56* | 10 | 33 | 9 | 11
Cc1noc(C)c1C(=O)Nc1nc(-c2ccc([N+](=O)[O-])cc2)cs1 | -12 | 4 | 18 | 8 | -1 | 57* | 37* | 47 | 10 | 6
Cc1c(NC(=O)c2cc(-c3ccc(F)cc3)nc3ccccc23)c(=O)n(-c2ccccc2)n1C | -26 | -19 | 6 | 15 | -1 | 61* | 25* | 46 | 8 | 10
Cc1c(C(=O)N(Cc2ccccc2)C(C)C)oc2ccc(S(=O)(=O)N3CCOCC3)cc12 | -13 | -18 | 14 | 11 | -8 | 80* | 33* | 61* | 13* | 11
C/C(=N\NC(=O)c1ccncc1)c1cccc(NC(=O)c2ccc(C(C)(C)C)cc2)c1 | -28 | -12 | 26 | 10 | 0 | 76* | 37* | 54* | 11 | 8
CCN(C[C@H]1N[C@@](Cc2ccccc2)(C(=O)OC)[C@H]2C(=O)N(C)C(=O)[C@@H]12)S(=O)(=O)c1ccc(OC(F)(F)F)cc1 | -23 | -9 | -2 | 12 | -9 | 64* | 26* | 42 | 7 | 4
O=C(CN1CCN(c2ccccn2)CC1)Nc1ccc([N+](=O)[O-])cc1C(=O)Nc1ccccc1F | -56 | -18 | 21 | 3 | 0 | 57* | 17 | 40 | 16* | 5
CC(=O)Nc1ccc(CN2C(=O)C(CCc3ccccc3)ON=C2c2cnccn2)cc1 (stereo not drawn) | . | . | . | 20 | 1 | 76* | 29* | 54* | 11 | 10
O=C(NCc1ccccc1)C(c1ccc(O)cc1)N(C(=O)c1cnccn1)c1ccccc1 (stereo not drawn) | -14 | -16 | -2 | 17 | -5 | 63* | 34* | 53* | 11 | 11

Screens as filed in PubChem.
